Assay [1] concerns the target Glucagon receptor (Homo sapiens) (UniProt P47871). As to the kind of experiment: Agonist activity at human glucagon receptor expressed in HEK293 cells assessed as stimulation of cAMP levels incubated for 6 hrs by multiple response element/cAMP response element (MRE/CRE)-driven reporter gene assay. The assay is classed as functional, cell-based. In short, it runs like this: (§1)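 HEK293 cells transiently cotransfected with human GLP-2 receptor or glucagon receptor expression vector plus a luciferase reporter carrying three copies of multiple response element and one cAMP response element. Luciferase activity at different compound concentrations was expressed relative to the respective native peptide (GLP-2 or glucagon, 100%). Mean ± SEM of triplicate experiments.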
Background: Changes in cAMP serve as a functional read-out for many G protein-coupled receptors.

Assay [2] deals with T1, Glucagon-like peptide 1 receptor (Rattus norvegicus) (UniProt P32301).
T1 sequence (whole entry): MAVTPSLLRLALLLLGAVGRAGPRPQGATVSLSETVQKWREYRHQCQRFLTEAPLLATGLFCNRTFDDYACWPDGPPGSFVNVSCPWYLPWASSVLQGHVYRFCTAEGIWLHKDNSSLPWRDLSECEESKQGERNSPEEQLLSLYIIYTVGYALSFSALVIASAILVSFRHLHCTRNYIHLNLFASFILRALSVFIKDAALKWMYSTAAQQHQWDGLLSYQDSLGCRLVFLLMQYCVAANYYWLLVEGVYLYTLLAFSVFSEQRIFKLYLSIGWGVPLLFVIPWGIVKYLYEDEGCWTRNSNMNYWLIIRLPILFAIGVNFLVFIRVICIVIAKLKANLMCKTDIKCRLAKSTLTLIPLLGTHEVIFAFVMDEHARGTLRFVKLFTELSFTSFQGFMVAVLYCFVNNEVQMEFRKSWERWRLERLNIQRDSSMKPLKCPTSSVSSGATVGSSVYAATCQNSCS
Put plainly: Inhibition of [125I]GLP1 (7-36) amide binding to rat GLP1R expressed in HEK293 cells relative to untreated control. On the set-up: concentration or dose not given beside the values. The assay is classed as cell-based. The settings on record: concentration not given here. In short, it runs like this: (§2)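 Membranes (17 μg protein) from HEK293 cells stably expressing rat GLP-1R were preincubated 5 h at 4 °C with FlashBlue beads (150 μg). Then 40 pM [125I]GLP-1(7−36) amide or [125I]Exendin(9−39) was added with aprotinin 2 μg/mL, leupeptin 100 μM and test compound at varied concentrations. Incubated overnight at 4 °C, then bound radioactivity counted. Mean ± SEM of two independent experiments.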

Assay [3] deals with T1, Glucagon-like peptide 1 receptor (Rattus norvegicus). Put plainly: Inhibition of [125I]Exendin (9-39) binding to rat GLP1R expressed in HEK293 cells. On the set-up: concentration or dose not given beside the values. The assay is classed as cell-based. The settings on record: concentration not given here. In short, it runs like this:
as §2

Assay [4] deals with T2, Glucagon-like peptide 1 receptor (Rattus norvegicus, UniProt P32301).
T2 sequence (P32301 whole entry): T1 sequence (whole entry)
As to the kind of experiment: Inhibition of [125I]GLP1 (7-36) amide binding to rat GLP1R expressed in HEK293 cells. The assay is classed as cell-based. In short, it runs like this:
as §2

Assay [5] concerns the target T1, Glucagon-like peptide 1 receptor (Rattus norvegicus). As to the kind of experiment: Agonist activity at rat GLP1R expressed in HEK293 cells assessed as stimulation of cAMP levels incubated for 6 hrs by multiple response element/cAMP response element (MRE/CRE)-driven reporter gene assay relative to 10 nM GLP1. The assay is classed as functional, cell-based. In short, it runs like this: (§3)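 Stable HEK293 line co-expressing rat GLP-1R (pCMV-Tag2B) and a luciferase reporter with 3× MRE plus 1× CRE, seeded at 40000 cells/well and cultured overnight. Compounds in DMSO or GLP-1(7−37) were added for 6 h, then cells were lysed and luciferase read (Steady-Glo). The 10 nM GLP-1 maximum was taken as 100%. Mean ± SEM of two independent experiments; some values come from a single run.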

For assay [6], the target named is T2, Glucagon-like peptide 1 receptor. As to the kind of experiment: Agonist activity at rat GLP1R expressed in HEK293 cells assessed as stimulation of cAMP levels incubated for 6 hrs by multiple response element/cAMP response element (MRE/CRE)-driven reporter gene assay. It is filed as functional, cell-based. In short, it runs like this:
as §3

In assay [7] the target is T3, Glucagon-like peptide 2 receptor (Homo sapiens) (UniProt O95838).
T3 sequence (whole entry): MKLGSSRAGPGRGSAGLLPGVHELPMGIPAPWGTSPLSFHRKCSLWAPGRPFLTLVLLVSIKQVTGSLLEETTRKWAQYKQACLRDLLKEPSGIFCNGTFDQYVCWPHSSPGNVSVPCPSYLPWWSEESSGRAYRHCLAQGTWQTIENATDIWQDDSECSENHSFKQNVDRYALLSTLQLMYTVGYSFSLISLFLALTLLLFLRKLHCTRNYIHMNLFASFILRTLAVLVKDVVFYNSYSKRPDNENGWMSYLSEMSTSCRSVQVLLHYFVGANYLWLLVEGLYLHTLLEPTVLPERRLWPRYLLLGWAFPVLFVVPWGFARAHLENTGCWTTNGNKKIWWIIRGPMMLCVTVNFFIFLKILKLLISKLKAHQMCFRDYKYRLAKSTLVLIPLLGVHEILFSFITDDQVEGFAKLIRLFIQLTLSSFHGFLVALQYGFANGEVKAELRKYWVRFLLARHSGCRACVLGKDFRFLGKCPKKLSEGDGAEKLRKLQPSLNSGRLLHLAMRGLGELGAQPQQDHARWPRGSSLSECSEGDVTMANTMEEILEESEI
As to the kind of experiment: Agonist activity at human GLP2R expressed in HEK293 cells assessed as stimulation of cAMP levels incubated for 6 hrs by multiple response element/cAMP response element (MRE/CRE)-driven reporter gene assay. It is filed as functional, cell-based. In short, it runs like this: as §1

The subject of assay [8] is Mus musculus. Put plainly: Inhibition of acute food intake in intraperitoneally dosed C57BL/6J mouse measured 6 hrs post dose. The assay is classed as functional, organism-based. In short, it runs like this: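 Male C57BL/6J mice (6 weeks, 18−20 g) fasted overnight and given a single ip dose of 0.1, 0.3, 1 or 3 mg or vehicle (1% DMSO, 20% PEG400 in saline). Mice housed singly with a preweighed food pellet, reweighed every 15 or 30 min for 6 h to give cumulative intake. n ≥ 6 per group; mean ± SEM.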

Assay [9] deals with Mus musculus. Put plainly: Reduction of body weight in C57BL/6J mouse diet-induced obesity model dosed intraperitoneally 3 times per week for 28 days by chronic weight loss study. The assay is classed as functional, organism-based. In short, it runs like this:
(§4)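 Male C57BL/6J mice (8 weeks at start, 18−20 g) kept on high-fat diet (60% fat) for 12 weeks, then randomised by body weight to groups of n = 8−9. Dosed ip Monday/Wednesday/Friday for 28 days with 0, 0.3, 1 or 3 mg in 1% DMSO/20% PEG400/saline, pH 7.4. Body weight recorded daily; a standard-chow group (n = 8) served as reference.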

Assay [10] deals with Mus musculus. As to the kind of experiment: Reduction of body weight in C57BL/6J mouse diet-induced obesity model at 3 mg, ip dosed 3 times per week for 28 days by chronic weight loss study. The assay is classed as functional, organism-based. In short, it runs like this: as §4

The source of these data is ChEMBL document CHEMBL2157924, “Cyclobutane derivatives as novel nonpeptidic small molecule agonists of glucagon-like peptide-1 receptor” (J Med Chem, 2012).

Active and inactive are the calls of the source. The rule behind the calls is not given here.

Glucagon receptor (Homo sapiens), sequence (P47871 whole entry): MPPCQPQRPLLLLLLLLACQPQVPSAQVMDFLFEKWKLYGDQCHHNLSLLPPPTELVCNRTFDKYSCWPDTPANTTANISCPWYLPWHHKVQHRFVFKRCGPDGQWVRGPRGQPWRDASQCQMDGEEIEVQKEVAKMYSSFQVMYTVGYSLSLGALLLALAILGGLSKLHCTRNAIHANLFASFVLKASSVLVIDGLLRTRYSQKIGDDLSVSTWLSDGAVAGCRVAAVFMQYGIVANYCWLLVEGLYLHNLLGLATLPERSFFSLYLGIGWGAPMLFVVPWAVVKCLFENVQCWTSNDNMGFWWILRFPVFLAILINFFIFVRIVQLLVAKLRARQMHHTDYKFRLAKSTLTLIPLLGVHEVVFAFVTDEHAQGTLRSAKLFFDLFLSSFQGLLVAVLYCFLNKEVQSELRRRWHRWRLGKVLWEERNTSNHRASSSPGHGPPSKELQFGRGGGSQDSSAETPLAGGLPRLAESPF

In the case of GLUCAGON, in [1], the result was Active.
As usually defined, the inhibition is the drop in the measured response relative to a control, in per cent. A word on the IC50: it is the point on the concentration scale where inhibition reaches its midpoint. By EC50 is commonly meant the concentration needed to bring the measured effect to its halfway point. For the compound `CC[C@H](C)[C@H](NC(=O)[C@H](Cc1ccccc1)NC(=O)[C@H](CCC(=O)O)NC(=O)[C@H](CCCCN)NC(=O)[C@H](C)NC(=O)[C@H](C)NC(=O)[C@H](CCC(N)=O)NC(=O)CNC(=O)[C@H](CCC(=O)O)NC(=O)[C@H](CC(C)C)NC(=O)[C@H](Cc1ccc(O)cc1)NC(=O)[C@H](CO)NC(=O)[C@H](CO)NC(=O)[C@@H](NC(=O)[C@H](CC(=O)O)NC(=O)[C@H](CO)NC(=O)[C@@H](NC(=O)[C@H](Cc1ccccc1)NC(=O)[C@@H](NC(=O)CNC(=O)[C@H](CCC(=O)O)NC(=O)[C@H](C)NC(=O)[C@H](Cc1cnc[nH]1)NC(=O)[C@H](CCCNC(=N)N)NC(=O)[C@H](CCC(=O)O)NC(=O)[C@H](Cc1ccccc1)NC(=O)[C@H](CCC(=O)O)NC(=O)[C@H](CC(=O)O)NC(=O)[C@@H](N)Cc1cnc[nH]1)[C@@H](C)O)[C@@H](C)O)C(C)C)C(=O)N[C@@H](C)C(=O)N[C@@H](Cc1c[nH]c2ccccc12)C(=O)N[C@@H](CC(C)C)C(=O)N[C@H](C(=O)N[C@@H](CCCCN)C(=O)NCC(=O)N[C@@H](CCCNC(=N)N)C(=O)NCC(=O)O)C(C)C`, the figures for the inhibition in [2] and in assay [3] were 100% and 97%, respectively. The same compound came in with an IC50 in assay [4] of 1 nM. Moreover, in assay [5], the Efficacy was found to be 100%. For the same compound, the half-maximal effective concentration (EC50) in assay [6] was found to be 0.09 nM. Besides, in assay [7], the result was inactive.
In the case of `COc1cc([C@H]2[C@](NC(=O)c3ccc(NC(=O)C(C)C)cc3)(C(=O)O)[C@@H](c3ccc(OC(=O)c4cccs4)c(OC)c3)[C@]2(NC(=O)c2ccc(NC(=O)C(C)C)cc2)C(=O)O)ccc1OC(=O)c1cccs1`, the inhibition in assay [2] amounted to 58.2%; in assay [3], 49.7%. Further, the IC50 in assay [4] worked out at 300 nM. The Efficacy in [5] was determined as 73.6%. Besides, in assay [6], the EC50 amounted to 203 nM. Also, the inhibition result in the assay on Mus musculus [8] was “Active”. Also, the Activity entry with Mus musculus [9] is “Dose-dependent effect”.
`COc1cc([C@H]2[C@](NC(=O)c3ccc(NC(=O)OC(C)(C)C)cc3)(C(=O)O)[C@@H](c3ccc(OC(=O)c4cccs4)c(OC)c3)[C@]2(NC(=O)c2ccc(NC(=O)OC(C)(C)C)cc2)C(=O)O)ccc1OC(=O)c1cccs1` (stereo in doubt; 3): the figures for the inhibition in assay [2] and in assay [3] were 87.2% and 63.1%, respectively. Moreover, the Efficacy in assay [5] worked out at 96.7%. Besides, the outcome in [7] and in [1] was inactive. Moreover, the result with Mus musculus [10] was Active.
